FXIIa inh – blocks human coagulation factor XIIa protease activity. AID 800. inhibition, % at 5 µM. actives 0.3% (n = 220,000). purified FXIIa, Boc-QGR-AMC fluorogenic substrate, 2 h; in the data active = inhibition above about 40%
Target sequence (P00748 20-372 limits assumed): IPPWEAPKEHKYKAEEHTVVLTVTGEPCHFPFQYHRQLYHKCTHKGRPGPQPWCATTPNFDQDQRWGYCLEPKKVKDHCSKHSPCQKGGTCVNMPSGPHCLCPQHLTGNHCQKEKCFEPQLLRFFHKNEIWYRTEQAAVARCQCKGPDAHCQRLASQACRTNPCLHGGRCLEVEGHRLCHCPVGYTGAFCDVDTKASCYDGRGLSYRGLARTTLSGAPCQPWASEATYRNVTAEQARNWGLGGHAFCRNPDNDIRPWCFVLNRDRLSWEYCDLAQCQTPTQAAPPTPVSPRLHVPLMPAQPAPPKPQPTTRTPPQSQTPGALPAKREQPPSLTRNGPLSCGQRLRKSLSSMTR
Target sequence (P00748 373-615 limits assumed): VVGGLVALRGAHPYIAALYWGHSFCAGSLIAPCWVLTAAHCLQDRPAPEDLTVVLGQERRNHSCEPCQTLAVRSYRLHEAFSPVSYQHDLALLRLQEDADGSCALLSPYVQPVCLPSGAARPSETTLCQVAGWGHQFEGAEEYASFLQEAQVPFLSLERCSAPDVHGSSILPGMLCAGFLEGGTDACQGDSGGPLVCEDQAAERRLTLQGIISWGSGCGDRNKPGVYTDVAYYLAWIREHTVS
FXIa inh – blocks human coagulation factor XIa protease activity. actives 0.14% (n = 220,000). AID 798. purified FXIa, Boc-Glu-Ala-Arg-AMC fluorogenic substrate. inhibition, % at 5 µM;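 active = inhibition of at least 40%; inactive = inhibition below 40%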;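 note: fluorescence of freed AMC excited at 355 nm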
AHR activator – activators of human aryl hydrocarbon receptor. AHR-responsive luciferase reporter cells, luminescence. activation, % at 5 µM. actives 2.5% (n = 320,000). AID 2796; in the data active = activation above about 47%
STAT3 act – STAT3 signaling activation; U3A cells, IL-6 STAT3-luciferase reporter, luminescence; 100% = signal with IL-6 EC80 alone; activation (% of control), % at 5.6 µM; actives 0.91% (n = 190,000);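 active = activation above the screen-wide mean of compound activation plus 3 SD, cut at about 130% in these data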
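Material: STAT3-luciferase reporter U3A cells; Probe or stimulus: IL-6 (33 ng/mL); Incubation: compound pre-incubation 1 h before IL-6, then 6 h stimulation at 37 °C; Technique: luminescence from STAT3-driven luciferase reporter; Evaluation: % activation versus median of IL-6-stimulated wells; Controls: IL-6-only high control.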
KLK5 inh – inhibitors of human kallikrein 5 | Q9Y337 | recombinant hK5, fluorogenic AMC substrate cleavage | inhibition, % at 5 µM | actives 0.59% (n = 210,000);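 active = inhibition of 40% or more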
thrombin 1536 – blocks human thrombin protease activity; P00734; alpha-thrombin, Boc-VPR-AMC fluorogenic substrate cleavage; inhibition, % at 5 µM; actives 0.26% (n = 220,000); AID 1046;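 active = inhibition at or above 40%; inactive = inhibition below 40%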
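System – human alpha-thrombin protein · Reagent – Boc-VPR-AMC substrate, 15 µM final · Compound – 5 µM single dose in 0.2% DMSO · Schedule – reaction at room temperature · Technique – AMC fluorescence at 355 nm excitation and 460 nm emission · Read-out basis – % inhibition relative to enzyme controls and enzyme-free blanks · Control set – no-compound enzyme wells and no-enzyme blanks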
AHR act confirm – human AHR activation, confirmation. shares compounds with AHR activator. human cells, AHR-responsive luciferase reporter, luminescence. activation, % at 9 µM. actives 87% (n = 2,300). AID 2845; in the data active = activation above about 49%;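 note: HepG2 hepatoma cells carrying a DRE-driven firefly luciferase reporter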
PXR counter – PXR activation, counter-screen for AHR activators; activation, % at 11.6 µM; actives 88% (n = 2,300); cell-based PXR reporter, luciferase luminescence; shares compounds with AHR activator; in the data active = activation above about 11%;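 note: human hepatoma DPX-2 cells expressing full-length human PXR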
Large screens that a line does not name were inactive (follow-up assays come after a bar, where shown). This is a sample that favours compounds with a hit; in the whole collection about 3.5% have one here.

Cn1nccc1C(=O)Nc1ccc(Cl)cc1	none
O=c1[nH][nH]c(=S)n1-c1ccccc1C(F)(F)F	none (no result: AHR activator, STAT3 act)
O=C(CCn1cnc(-c2ccccc2)c1-c1ccccc1)N/N=C/c1ccccc1O	none
Cn1c(CC(=O)Nc2ccccc2C(F)(F)F)c(Sc2ccccc2)c2ccccc21	none
Cc1ccc(N=C(N)N=C(N)N)c(C)c1	none (no result: STAT3 act)
Cc1cc(Br)c(OCc2ccc(C(=O)N/N=C3\CC4CC=CC34)cc2)c(Br)c1 (stereo unspecified)	AHR activator 105 | AHR act confirm 79 | PXR counter 11
CC(C)(C)c1ccc(NC(=O)COC(=O)C2(C)CC2(Cl)Cl)cc1 (stereo unspecified)	none
CC(C)Cc1nnc(NC(=O)CCc2c[nH]c3ccccc23)s1	none
FC(F)(F)c1cc(-c2ccc3c(c2)OCO3)nc(NCc2ccco2)n1	AHR activator 91 | AHR act confirm 75 | PXR counter 26
NNc1nc2sc3c(c2c(=O)[nH]1)CCc1ccccc1-3	AHR activator 133 | AHR act confirm 78
Cc1ccc(S(=O)(=O)NCCC(=O)Nc2cccc(Cl)c2)cc1	none
OCCNCc1cc(Br)ccc1OCc1ccccc1Cl	AHR activator 119.5 | AHR act confirm 85.5 | PXR counter 39.6
COc1ccc(S(=O)(=O)N2CCCCC2)cc1NC(=O)c1ccc(Cl)nc1	none (no result: FXIIa inh, FXIa inh, STAT3 act, KLK5 inh, thrombin 1536)
CCCc1nc2c(c(=O)c3ccccc3n2C)c(=O)n1-c1ccc(F)cc1	none
Cc1c(Cl)cccc1NC(=S)Nc1ccccn1	none
Cc1ccc(Nc2nc(-c3ccc(C)cc3)c(CC(=O)O)s2)cc1	AHR activator 85 | AHR act confirm inactive | PXR counter inactive
O=C1C(Cl)=C(N2CCOCC2)C(=O)N1CCc1ccccc1	AHR activator 92 | AHR act confirm 117 | PXR counter 16
Cc1ccc(-c2nc3cccnc3s2)cc1NS(=O)(=O)c1ccc2c(c1)CCCC2	AHR activator 93 | AHR act confirm 56 | PXR counter 154
O=C(Nc1ccc(Br)cc1)c1cccc(N2C(=O)C3CCCCC3C2=O)c1 (stereo unspecified)	AHR activator 114 (no result: FXIIa inh, FXIa inh, STAT3 act, KLK5 inh, thrombin 1536) | AHR act confirm inactive | PXR counter 18
O=C(Nc1ccc2c(c1)OCO2)C(=O)c1c[nH]c2ccccc12	AHR activator 84.2 (no result: FXIIa inh, FXIa inh, STAT3 act, KLK5 inh, thrombin 1536) | AHR act confirm 70.1 | PXR counter 38.4
CCOC(=O)C1=C(NC(=S)NC(=O)c2ccccc2)c2ccccc2CC1(C)CC (stereo unspecified)	none
CN1CCN(c2ccccc2NC(=O)c2sc3ccccc3c2Cl)CC1	none
CCC1(CC)Cc2ccccc2C(C2=C(O)CC(C)(C)CC2=O)=N1	none
CC(/C=N/NC(=O)c1cc(-c2ccncc2)nc2ccccc12)=C\c1ccco1	none
C/C(=N\NC(=S)Nc1cccc(C)c1)c1ccccc1	AHR activator 84 | AHR act confirm 111 | PXR counter 42
CC(C)(C)c1nnc2sc(SC/C(O)=C(\C#N)c3nc4ccccc4[nH]3)nn2c1=O	none
CC(C)c1ccc(S(=O)(=O)/N=C2\C=C(NS(=O)(=O)c3ccccc3)C(=O)c3ccccc32)cc1	AHR activator 83 (no result: FXIIa inh, FXIa inh, STAT3 act, KLK5 inh, thrombin 1536) | AHR act confirm inactive | PXR counter 130
CCn1c(CNc2ccc(Cl)cc2)nnc1SCC#N	AHR activator 120 | AHR act confirm 100 | PXR counter 48
COc1ccc2c(c1)CCC1C2=NN(/C(C)=C/C(C)=O)C1c1cccc(F)c1 (stereo unspecified)	none
O=C(Nc1ccc(Cl)c(C(F)(F)F)c1)c1ccco1	AHR activator 82 | AHR act confirm inactive | PXR counter inactive
